Measured values published in PubChem BioAssay.
Activity calls are given as the source filed them. Rule as the data show it, unless noted: active = inhibition above about 30%; inactive = the rest.

Legend:
[1] = Her2 expression decrease, cell viability multiplex – SKBR3 breast tumor cells, AlphaScreen, ATP viability, primary screen (AID 461;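 active = Her2 level under about 52% in both replicate screens, with viability over 70% of control, limit read from the data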;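 as to Her2 level: lower value means less Her2 protein in the cells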;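 as to viability: percent of carrier control wells set as 100% viability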); conditions: SKBR3 Her2 protein level, 18-24 h, measured here: SKBR3 viability, ATP luminescence, at 10 µM
[2] = target: Receptor tyrosine-protein kinase erbB-2 (Homo sapiens) (UniProt P04626); assay: as above; conditions: 18-24 h, at 10 µM, stronger effect = lower value
Chain of Receptor tyrosine-protein kinase erbB-2 (Homo sapiens) (P04626 whole entry, looked up): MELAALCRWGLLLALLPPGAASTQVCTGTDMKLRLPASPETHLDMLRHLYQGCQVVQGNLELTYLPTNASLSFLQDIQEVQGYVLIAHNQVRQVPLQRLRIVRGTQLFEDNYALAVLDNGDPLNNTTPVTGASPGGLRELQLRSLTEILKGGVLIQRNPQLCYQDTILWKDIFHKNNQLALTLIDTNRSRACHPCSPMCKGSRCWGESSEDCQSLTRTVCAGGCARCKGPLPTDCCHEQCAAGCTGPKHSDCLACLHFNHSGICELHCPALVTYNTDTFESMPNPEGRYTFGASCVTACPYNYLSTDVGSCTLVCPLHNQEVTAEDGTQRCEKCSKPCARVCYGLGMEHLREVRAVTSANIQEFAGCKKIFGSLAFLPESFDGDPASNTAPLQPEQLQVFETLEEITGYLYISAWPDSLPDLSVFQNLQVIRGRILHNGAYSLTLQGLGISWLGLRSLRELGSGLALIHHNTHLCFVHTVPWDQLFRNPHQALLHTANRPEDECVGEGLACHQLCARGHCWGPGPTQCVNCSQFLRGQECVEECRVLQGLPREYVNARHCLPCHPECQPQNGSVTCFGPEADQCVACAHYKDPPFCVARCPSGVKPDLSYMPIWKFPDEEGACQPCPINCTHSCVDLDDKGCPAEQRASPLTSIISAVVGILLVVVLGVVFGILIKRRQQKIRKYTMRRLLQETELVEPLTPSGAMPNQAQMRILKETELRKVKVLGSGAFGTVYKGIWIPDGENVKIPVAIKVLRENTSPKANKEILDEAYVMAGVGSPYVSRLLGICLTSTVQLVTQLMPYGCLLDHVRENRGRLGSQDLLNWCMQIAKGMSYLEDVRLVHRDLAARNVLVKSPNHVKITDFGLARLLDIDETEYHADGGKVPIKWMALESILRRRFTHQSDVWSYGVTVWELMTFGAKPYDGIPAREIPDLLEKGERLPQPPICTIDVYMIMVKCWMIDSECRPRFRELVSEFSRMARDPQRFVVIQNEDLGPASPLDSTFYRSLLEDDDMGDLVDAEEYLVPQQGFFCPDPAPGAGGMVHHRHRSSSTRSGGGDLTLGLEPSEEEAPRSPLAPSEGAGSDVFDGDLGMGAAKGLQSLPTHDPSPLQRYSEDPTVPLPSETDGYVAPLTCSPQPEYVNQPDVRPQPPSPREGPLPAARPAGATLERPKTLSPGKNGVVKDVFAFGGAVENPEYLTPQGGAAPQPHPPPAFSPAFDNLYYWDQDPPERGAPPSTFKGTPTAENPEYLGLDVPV

[3] = reduced viability of SK-BR-3 breast cancer cells – cell-based, 24 h, human, pilot screen (AID 572;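 active = viability at or below 10% of carrier control in both of two separate runs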;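 also: compound exposure lasted between 18 and 24 h rather than exactly 24 h; 100% = carrier-treated control wells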); conditions: SK-BR-3 viability, CellTiter-Glo luminescence, at 10 µM, stronger effect = lower value
[4] = HUVEC growth inhibition – cell-based, human, primary screen (AID 575;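 active = viability at or below 30% in both replicate assays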;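 also: 100% = median of untreated cell wells with 0.1% DMSO on each plate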); conditions: HUVEC proliferation, CellTiter-Glo luminescence, 72 h; at 10 µM; stronger effect = lower value
In short: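 Assay system: Primary human umbilical vein endothelial cells | Quantity: 1250 cells per well | Medium: Supplemented EBM, 2% fetal bovine serum | Detection: CellTiter-Glo luminescence measuring cellular ATP | Read-out: % viability vs DMSO wells | Plate: Collagen-coated 384-well format | Times: 72 h exposure, 37 °C, 5% CO2, 30 min RT equilibration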

[5] = H69AR cell proliferation blockers – human, duplicate replicates, primary screen (AID 580;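 active = viability at or under a set limit in both replicates, limit being median viability minus 3 SD, cut at about 48% in these data, passing the limit was not always enough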;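 also: 100% = mean luminescence of untreated wells and 0% = no signal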); conditions: H69AR lung tumor cells viability, ATP luminescence, 72 h; at 10 µM; stronger effect = lower value
[6] = MRP1 drug-resistance reversers in H69AR cells – cell-based, doxorubicin co-treatment, pilot screen (AID 601;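 active = viability loss from added drug above about 55%, and viability with drug at most 40%, in both replicates, limit read from the data, passing the limit was not always enough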); conditions: CellTiter-Glo, 72 h, at 10 µM; for differential viability (reversal): stronger effect = higher value
[7] = yeast transport mutant growth inhibition pilot in 384-well plates, post-Golgi transport modulator project (AID 636; in the data active = inhibition above about 31%); conditions: absorbance 615 nm, about 18 h, stronger effect = higher value
[8] = growth suppression of yeast trafficking mutant, preliminary HTS, modulators of trafficking downstream of Golgi apparatus project, 1536-format plate, OD 615 nm (AID 637); conditions: yeast transport mutant growth, absorbance 615 nm, 18 h; stronger effect = higher value
[9] = H69AR cells + 2 uM doxorubicin, measured here: viability with 2 uM doxorubicin, stronger effect = lower value
[10] = H69AR cells, compound alone cytotoxicity

Row | SMILES | viability [1] | Her2 level [2] | viability [3] | viability [4] | viability [5] | differential viability (reversal) ([6]; H69AR cells + 2 uM doxorubicin) | viability [6, 9] | viability [6, 10] | inhibition [7] | inhibition [8]
1 | CCOC(=O)CSc1nc2ccccc2n1CC(=O)N1CCN(c2ccccc2)CC1 | 93.5% | 99.5% (inactive) | 93.5% (inactive) | 87.2% (inactive) | 89.9% (inactive) | 2.73% (inactive) | 87.1% | 89.9% | -1.3% (inactive) | -4.92% (inactive)
2 | COc1ccc(C)cc1NC(=O)CN1CCN(S(=O)(=O)c2ccc(Cl)cc2)CC1 | 81.5% | 87% (inactive) | 81.5% (inactive) | 74.7% (inactive) | 82.6% (inactive) | 25.3% (inactive) | 57.3% | 82.6% | -3.55% (inactive) | -2.17% (inactive)
3 | COc1ccccc1CC(NC(C)=O)C(=O)NC1CCN(c2nnnn2-c2ccccc2)CC1 (stereo not given) | 97% | 102% (inactive) | 97% (inactive) | 94.8% (inactive) | 96.5% (inactive) | -1.01% (inactive) | 97.5% | 96.5% | -0.95% (inactive) | 0% (inactive)
4 | CCOC(=O)N1CCN(C(=O)c2ccc(N3C(=O)CCC3=O)cc2)CC1 | 110% | 110% (inactive) | 110% (inactive) | 104% (inactive) | 105% (inactive) | 17.4% (inactive) | 87.6% | 105% | -7.03% (inactive) | -9.83% (inactive)
5 | CC(C)Oc1ccc(C2C(C(=O)c3ccco3)=C(O)C(=O)N2CCCN(C)C)cc1 (stereo not given) | 89% | 99.5% (inactive) | 89% (inactive) | 118% (inactive) | 110% (inactive) | 8.15% (inactive) | 102% | 110% | -1.18% (inactive) | 8.2% (inactive)
6 | CC1CN(C2CCCCC2)c2nc3c(c(=O)[nH]c(=O)n3C)n2C1 (stereo not given) | 90.5% | 95% (inactive) | 90.5% (inactive) | 86.1% (inactive) | 82.2% (inactive) | -2.19% (inactive) | 84.4% | 82.2% | -1.95% (inactive) | 7.3% (inactive)
7 | COc1ccccc1OCc1ccc(C(=O)Nc2ccncc2)o1 | 79.5% | 92% (inactive) | 79.5% (inactive) | 84.9% (inactive) | 89.4% (inactive) | -0.005% (inactive) | 89.4% | 89.4% | -3.07% (inactive) | 6.61% (inactive)
8 | COc1ccccc1C(=O)Nc1nc2ccc(S(C)(=O)=O)cc2s1 | 89.5% | 78% (inactive) | 89.5% (inactive) | 93.5% (inactive) | 79.5% (inactive) | -6.1% (inactive) | 85.6% | 79.5% | 0.64% (inactive) | -1% (inactive)
